Reference: ChEMBL document CHEMBL1129439, “Synthesis and in vitro characterization of N-[5-(4,5-dihydro-1H-imidazol-2-yl)-2-hydroxy-5,6,7,8- tetrahydronaphthalen-1-yl]methanesulfonamide and its enantiomers: a novel selective alpha 1A receptor agonist” (J Med Chem, 1996)

How the values were obtained:
[1] = biological target: T1, Alpha-1A adrenergic receptor (Bos taurus, UniProt P18130); test: Binding affinity towards bovine clonal Alpha-1A adrenergic receptor
T1 sequence (P18130 whole entry): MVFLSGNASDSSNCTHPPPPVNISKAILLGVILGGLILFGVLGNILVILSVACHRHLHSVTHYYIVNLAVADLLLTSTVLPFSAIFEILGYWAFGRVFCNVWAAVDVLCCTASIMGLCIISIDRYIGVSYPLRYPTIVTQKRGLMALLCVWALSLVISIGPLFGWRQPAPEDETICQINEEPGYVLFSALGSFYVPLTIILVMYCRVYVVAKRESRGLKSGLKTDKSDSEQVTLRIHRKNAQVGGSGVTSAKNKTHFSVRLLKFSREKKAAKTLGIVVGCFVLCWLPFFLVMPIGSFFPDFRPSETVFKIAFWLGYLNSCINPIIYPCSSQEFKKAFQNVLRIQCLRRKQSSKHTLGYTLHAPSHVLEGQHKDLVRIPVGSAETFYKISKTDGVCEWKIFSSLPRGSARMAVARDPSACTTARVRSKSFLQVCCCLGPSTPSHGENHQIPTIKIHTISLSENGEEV
Outline: (§1)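 Radioligand binding to cloned receptors: bovine α1a for line 1 and rat α1d for line 2.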

[2] = biological target: T2, Alpha-1A adrenergic receptor (Homo sapiens) (UniProt P35348); test: Percent response towards alpha 1A adrenergic receptor in canine prostate using phenylephrine as control agonist; assay type: functional, tissue-based; settings: Canis lupus familiaris; Prostate gland; target entry is the homologue from another species
T2 sequence (whole entry): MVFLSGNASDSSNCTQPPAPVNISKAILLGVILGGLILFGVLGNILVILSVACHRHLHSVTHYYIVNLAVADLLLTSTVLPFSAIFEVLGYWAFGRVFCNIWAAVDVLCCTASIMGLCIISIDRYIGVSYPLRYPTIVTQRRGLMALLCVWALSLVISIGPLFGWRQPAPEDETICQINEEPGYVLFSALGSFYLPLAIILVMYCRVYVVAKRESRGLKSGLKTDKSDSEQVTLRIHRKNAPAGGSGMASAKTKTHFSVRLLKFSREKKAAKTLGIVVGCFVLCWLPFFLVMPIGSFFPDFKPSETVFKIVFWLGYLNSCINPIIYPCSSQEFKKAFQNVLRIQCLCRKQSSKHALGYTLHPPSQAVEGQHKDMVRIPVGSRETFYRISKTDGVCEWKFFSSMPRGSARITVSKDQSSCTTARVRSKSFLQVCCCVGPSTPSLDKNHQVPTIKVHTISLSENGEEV

[3] = biological target: T3, Alpha-1A adrenergic receptor (Rattus norvegicus) (UniProt P43140); test: Percent response towards alpha 1A adrenergic receptor in rat vas deferens using phenylephrine as control agonist; assay type: functional, tissue-based
T3 sequence (whole entry): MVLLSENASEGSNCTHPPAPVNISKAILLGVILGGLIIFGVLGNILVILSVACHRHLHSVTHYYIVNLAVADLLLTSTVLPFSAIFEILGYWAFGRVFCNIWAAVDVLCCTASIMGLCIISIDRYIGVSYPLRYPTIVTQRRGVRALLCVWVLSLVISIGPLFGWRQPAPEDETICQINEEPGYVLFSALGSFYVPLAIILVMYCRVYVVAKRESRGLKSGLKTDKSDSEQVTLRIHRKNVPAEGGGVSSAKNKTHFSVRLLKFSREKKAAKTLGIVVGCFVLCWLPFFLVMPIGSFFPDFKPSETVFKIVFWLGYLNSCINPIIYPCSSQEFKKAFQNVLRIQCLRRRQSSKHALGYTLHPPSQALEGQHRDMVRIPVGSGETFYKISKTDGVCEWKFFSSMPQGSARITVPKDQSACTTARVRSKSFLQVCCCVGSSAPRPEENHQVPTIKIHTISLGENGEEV

[4] = biological target: T4, Alpha-1D adrenergic receptor (Rattus norvegicus) (UniProt P23944); test: Percent response towards alpha 1D adrenergic receptor in rat aorta using phenylephrine as control agonist; assay type: functional, tissue-based
T4 sequence (whole entry): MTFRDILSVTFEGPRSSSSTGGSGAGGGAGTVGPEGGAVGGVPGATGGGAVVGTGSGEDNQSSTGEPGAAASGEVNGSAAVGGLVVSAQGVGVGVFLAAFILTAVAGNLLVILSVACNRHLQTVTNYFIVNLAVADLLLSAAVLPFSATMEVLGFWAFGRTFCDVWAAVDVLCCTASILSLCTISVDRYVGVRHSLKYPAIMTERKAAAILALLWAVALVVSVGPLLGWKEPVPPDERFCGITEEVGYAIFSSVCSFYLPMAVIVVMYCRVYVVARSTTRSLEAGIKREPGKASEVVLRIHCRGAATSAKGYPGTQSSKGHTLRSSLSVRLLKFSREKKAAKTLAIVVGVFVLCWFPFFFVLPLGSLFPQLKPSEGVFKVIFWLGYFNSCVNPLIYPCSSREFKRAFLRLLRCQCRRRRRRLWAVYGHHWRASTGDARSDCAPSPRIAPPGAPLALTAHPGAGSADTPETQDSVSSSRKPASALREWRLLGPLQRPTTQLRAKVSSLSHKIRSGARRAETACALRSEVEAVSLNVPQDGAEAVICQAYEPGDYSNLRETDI

[5] = biological target: T5, Alpha-1D adrenergic receptor (Rattus norvegicus, UniProt P23944); test: In vitro agonist potency towards Alpha-1D adrenergic receptor in rat aorta; assay type: functional, tissue-based
T5 sequence (P23944 whole entry): T4 sequence (whole entry)

[6] = biological target: T5, Alpha-1D adrenergic receptor; test: Binding affinity towards rat clonal Alpha-1D adrenergic receptor; outline: as §1
[7] = biological target: T6, Alpha-1B adrenergic receptor (Mesocricetus auratus, UniProt P18841); test: Binding affinity towards hamster clonal Alpha-1B adrenergic receptor; assay type: single protein
T6 sequence (P18841 whole entry): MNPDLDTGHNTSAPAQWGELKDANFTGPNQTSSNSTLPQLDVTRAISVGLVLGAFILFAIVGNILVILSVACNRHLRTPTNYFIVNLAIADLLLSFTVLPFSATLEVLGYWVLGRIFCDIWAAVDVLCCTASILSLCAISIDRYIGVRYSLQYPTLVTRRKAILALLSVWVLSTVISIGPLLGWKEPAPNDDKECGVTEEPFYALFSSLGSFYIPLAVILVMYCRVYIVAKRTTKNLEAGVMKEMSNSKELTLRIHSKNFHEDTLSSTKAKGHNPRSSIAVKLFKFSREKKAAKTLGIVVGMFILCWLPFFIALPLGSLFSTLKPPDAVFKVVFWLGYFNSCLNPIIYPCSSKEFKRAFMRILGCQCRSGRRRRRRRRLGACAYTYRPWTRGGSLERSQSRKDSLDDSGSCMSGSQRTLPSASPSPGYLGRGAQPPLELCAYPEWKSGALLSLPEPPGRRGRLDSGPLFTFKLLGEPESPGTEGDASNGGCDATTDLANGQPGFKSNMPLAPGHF

[8] = biological target: T7, Alpha-1B adrenergic receptor (Rattus norvegicus, UniProt P15823); test: In vitro agonist potency towards Alpha-1B adrenergic receptor in rat spleen; assay type: functional, tissue-based
T7 sequence (P15823 whole entry): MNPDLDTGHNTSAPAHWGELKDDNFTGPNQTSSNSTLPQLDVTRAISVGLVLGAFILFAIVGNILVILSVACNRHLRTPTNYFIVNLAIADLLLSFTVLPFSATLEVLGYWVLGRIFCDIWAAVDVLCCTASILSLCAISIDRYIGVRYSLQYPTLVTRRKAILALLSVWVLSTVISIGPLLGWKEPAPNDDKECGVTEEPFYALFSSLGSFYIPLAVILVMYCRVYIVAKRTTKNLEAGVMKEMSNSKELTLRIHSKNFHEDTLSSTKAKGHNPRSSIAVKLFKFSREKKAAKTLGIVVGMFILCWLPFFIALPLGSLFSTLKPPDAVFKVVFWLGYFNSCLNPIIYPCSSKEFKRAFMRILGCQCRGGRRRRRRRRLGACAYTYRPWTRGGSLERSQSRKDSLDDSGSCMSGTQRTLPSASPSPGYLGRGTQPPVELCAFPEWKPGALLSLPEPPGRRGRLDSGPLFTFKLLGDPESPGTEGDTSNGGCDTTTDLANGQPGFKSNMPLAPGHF

| Compound | Ki [1] [nM] | Emax [2] [%] | Emax [3] [%] | Emax [4] [%] | EC50 [5] [nM] | Ki [6] [nM] | Ki [7] [nM] | EC50 [8] [nM] |
| --- | --- | --- | --- | --- | --- | --- | --- | --- |
| CS(=O)(=O)Nc1c(O)ccc2c1CCCC2C1=NCCN1 (stereo not given) | 30.2 | 91 | 108 | 100 | 2570 | 1350 | 2090 | – |
| CNC[C@H](O)c1cccc(O)c1 [PHENYLEPHRINE] | 933 | 100 | 100 | 100 | – | – | – | – |
| CS(=O)(=O)Nc1c(O)ccc2c1CCC[C@@H]2C1=NCCN1 | 1450 | 24 | 45 | – | > 100000 | 2950 | 17400 | > 100000 |
| CS(=O)(=O)Nc1c(O)ccc2c1CCC[C@H]2C1=NCCN1 | 17.4 | 63 | 78 | 103 | 1020 | 1020 | 2820 | 186 |
| Cc1cc(C(C)(C)C)c(O)c(C)c1CC1=NCCN1 [OXYMETAZOLINE] | 13.2 | 71 | 80 | 83 | – | – | – | – |
| NCC(O)c1ccc(O)c(O)c1 (single isomer, unassigned) [NOREPINEPHRINE] | 447 | 117 | 105 | 113 | – | – | 263 | – |
